Where “and” joins values, the source holds several entries; their conditions need not be identical. Identical values can stand only once. Calls of active or inactive are those of the source. No cut-off for these calls is given here.
test system: Mus musculus; assay: Antiinflammatory activity in mouse assessed as effective dose per ear for inhibition of PMA-induced ear edema; type: functional; details: not given
Summary of the method: (§1)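 Mouse ear edema: test compound applied topically in acetone to the inside pinna of the left ear together with PMA (2 µg/ear), under brief halothane anesthesia. Right ears received acetone only. Five mice per group. After 3 h 20 min the mice were euthanized and a 6 mm central ear biopsy was weighed. Edema was taken as the left-minus-right weight difference, expressed as % inhibition versus the PMA-only control group.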

| Structure (SMILES) | ED50 |
| --- | --- |
| CC(C)=C[C@H]1C[C@H](C)[C@H]2CC[C@H](C)c3c(O[C@@H]4OC[C@@H](O)[C@H](O)[C@H]4O)c(O)c(C)c1c32 [PSEUDOPTEROSIN A] | 12 µg |

test system: Mus musculus; assay: Antiinflammatory activity in mouse assessed as inhibition of PMA-induced ear edema at 25 ug/ear administered topically as single dose after PMA challenge and measured after 3 hrs and 20 mins; type: functional; details: in the assay text read “simultaneously with PMA” for “after PMA challenge”; summary of the method: as §1

| Structure (SMILES) | inhibition (INH) | inhibition |
| --- | --- | --- |
| Oc1c(OC2OC[C@@H](O)[C@H](O)[C@H]2O)cc2c3c1CCCC3CCC2 (some centres not stated) | 44% | – |
| C[C@@H]1CC[C@@H]2CCCc3cc(O[C@@H]4O[C@@H](C)[C@@H](O)[C@@H](O)[C@@H]4O)c(O)c1c32 (relative stereo) | 50% | – |
| C[C@@H]1O[C@@H](Oc2cc3c4c(c2O)[C@@H](C)CC[C@@H]4CCC3)[C@@H](O)[C@H](O)[C@@H]1O (relative stereo) | 58% | – |
| Oc1cc2c3c(c1OC1OC[C@@H](O)[C@H](O)[C@H]1O)CCCC3CCC2 (some centres not stated) | 37% | – |
| C[C@@H]1O[C@@H](Oc2cc3c4c(c2O)C(=O)CCC4CCC3)[C@@H](O)[C@H](O)[C@@H]1O (some centres not stated) | – | inactive |
| Cc1c(O)c(O[C@@H]2O[C@@H](C)[C@@H](O)[C@@H](O)[C@@H]2O)c2c3c1CCCC3CCC2 (some centres not stated) | 49% | – |
| C[C@@H]1O[C@@H](Oc2c(O)c(C(F)(F)F)c3c4c2CCCC4CCC3)[C@@H](O)[C@H](O)[C@@H]1O (some centres not stated) | 45% and 53% | – |
| C[C@@H]1OC(Oc2c(O)cc3c4c2CCCC4CCC3)[C@@H](O)[C@H](O)[C@@H]1O (some centres not stated) | 24% | – |
| C[C@@H]1O[C@@H](Oc2cc3c4c(c2O)CCCC4CCC3)[C@@H](O)[C@H](O)[C@@H]1O (some centres not stated) | 34% | – |
| CC(C)=C[C@H]1C[C@H](C)[C@H]2CC[C@H](C)c3c(O[C@@H]4OC[C@@H](O)[C@H](O)[C@H]4O)c(O)c(C)c1c32 [PSEUDOPTEROSIN A] | 70% | – |
| C[C@@H]1O[C@@H](Oc2cc3c4c(c2O)C(C)(C)CCC4CCC3)[C@@H](O)[C@H](O)[C@@H]1O (some centres not stated) | 38% | – |
